SENP6 inh: SENP6 protease inhibition. Q9GZR1. Recombinant SENP6 catalytic domain, aminoluciferin luminescence. inhibition, % at 10 µM. 330,000 tested, 1.8% active. AID 2599;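 active means inhibition above about 50% at the single tested dose, limit read from the data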;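 further: plate controls were DMSO wells with enzyme for no effect and DMSO wells lacking enzyme for full effect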
SENP8 block-1: SENP8 (human) protease inhibition; Q96LD8; inhibition, % at 20 µM; 360,000 tested, 0.64% active; recombinant SENP8, Nedd8 substrate fluorescence; in the data active means inhibition mostly above about 40%, no sharp cut-off; inactive means mostly below about 27%
Target sequence (Q96LD8 whole entry, looked up): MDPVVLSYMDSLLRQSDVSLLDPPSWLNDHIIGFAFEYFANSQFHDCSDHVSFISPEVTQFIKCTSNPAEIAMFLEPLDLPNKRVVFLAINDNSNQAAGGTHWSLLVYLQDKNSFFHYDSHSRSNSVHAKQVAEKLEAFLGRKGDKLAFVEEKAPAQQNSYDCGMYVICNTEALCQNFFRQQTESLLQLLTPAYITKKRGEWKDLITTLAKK
SENP8 block-2: SENP8 protease inhibition | inhibition, % at 10 µM | Q96LD8 | purified SENP8, Z-RLRGG-aminoluciferin cleavage, luminescence | 330,000 tested, 1.2% active; in the data active means inhibition above about 50%
UBC13 polyUb: inhibitors of human UBC13 polyubiquitin chain formation; TR-FRET; inhibition, % at 20 µM; 330,000 tested, 0.47% active; in the data active means inhibition above about 45%, passing the limit was not always enough
Target sequence (P61088 whole entry, looked up): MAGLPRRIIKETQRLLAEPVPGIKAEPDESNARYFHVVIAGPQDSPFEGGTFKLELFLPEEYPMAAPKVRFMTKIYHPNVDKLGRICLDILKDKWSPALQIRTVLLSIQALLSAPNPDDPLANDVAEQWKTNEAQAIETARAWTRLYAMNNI
Apaf1 inhib: human Apaf-1 inhibition. O14727. reconstituted apoptosome caspase-3 activity, DEVD-Rh110 fluorescence. inhibition, % at 20 µM. 330,000 tested, 0.71% active; active means inhibition of at least 40% at 20 µM;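 further: plate controls were DMSO wells for no effect and DEVD-CHO caspase inhibitor wells for full effect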
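Material: biochemical Apaf-1 apoptosome reconstitution. Medium: Hepes buffer, pH 7.5. Also added: cytochrome c activation, bis-DEVD rhodamine 110 substrate. Timing: 30 min compound preincubation, 50 min activation, room temperature. Measured by: rhodamine 110 fluorescence at Ex 480/Em 540 nm.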
SENP7 inh: SENP7 protease inhibition; recombinant SENP7, Z-RLRGG-aminoluciferin luminescence, 40 min; inhibition, % at 5 µM; 330,000 tested, 1.5% active; AID 434973;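 active means inhibition above about 50% at the single test dose, limit read from the data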;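 further: plate controls were DMSO with enzyme for no effect and no enzyme buffer wells for full effect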
SENP8 conf: SENP8 (human) inhibition, single concentration confirmation | shares compounds with SENP8 block-1 | purified SENP8, Nedd8-AMC/pro-Nedd8 cleavage fluorescence, 30 min | inhibition, % at 25 µM | 1,400 tested, 15% active | AID 624319; in the data active means inhibition mostly above about 39%, no sharp cut-off; inactive means mostly below about 34%
Starred values were filed as active, the others as inactive; i = inactive; x = no result shown. A selection: hits, their analogues and other compounds. The true share with any hit is near 3.1%.

SMILES	SENP6 inh	SENP8 block-1	SENP8 block-2	UBC13 polyUb	Apaf1 inhib	SENP7 inh	SENP8 conf
COc1cccc(NC(=O)c2oc3ccccc3c2NC(=O)c2ccc3c(c2)OCO3)c1	-3	-99	-1	8	1	11	x
CCc1nc2ccc(C(=O)N3CCN(C(=O)c4ccco4)CC3)cn2c1N(C)Cc1nccn1C	x	3	x	x	x	x	x
Cc1ccc(C)c(Nc2c([N+](=O)[O-])ccc3nonc23)c1	-12	45*	-8	-38	14	-15	18
CCN(CC)c1ncnc2c1ncn2[C@H]1CN(Cc2ccc(F)cc2)C[C@@H](CO)O1	x	6	x	x	x	x	x
Nc1nc(-c2ccccc2)c(-c2ccccc2)s1	3	-48	4	7	10	-1	x
Cc1ccc(CN2CC(N3CC=CC3)CS2(=O)=O)cc1 (stereo not drawn)	x	48*	x	x	x	x	26
O=c1[nH]c2cc(F)ccc2c2ccc(F)cc12	x	-193	x	x	x	x	x
CCNC(=O)C1(C)CCN(C(=O)CCc2ccccc2)C1 (stereo not drawn)	x	13	x	x	x	x	x
O=C(C[C@H]1CC[C@H]2[C@@H](COC[C@@H](O)CN2C(=O)c2cnccn2)O1)NCc1ccc(Oc2ccccc2)cc1	x	19	x	x	x	x	x
COc1ccc(C(=O)c2[nH]c(N)c(C(=O)NCCc3c[nH]c4ccccc34)c2-c2ccc(Br)cc2)cc1	x	-7	x	x	x	x	x
COC(=O)[C@@]12C[C@@H](CC(=O)N3CCOCC3)C(=O)N(Cc3ccccc3)C1=CCC(C)(C)C2	x	30	x	x	x	x	x
COc1ccc(CNC(=O)[C@@H](NC(=O)C2CCN(C(=O)[C@@H](N)CC(C)C)CC2)C(C)C)cc1	-10	52*	-6	-8	0	13	9
Cc1cc(O)c(C(C)C)cc1N=Cc1ccccc1O	0	82*	3	-2	36	7	24
O=C(C[n+]1cccc(C(=O)Nc2ccccc2)c1)c1ccccc1	x	14	x	x	x	x	x
Cc1ccc(C(=O)NCC(=O)OCC(=O)N2CCCc3ccccc32)cc1	-15	55*	3	7	0	2	-3
Cc1ccc(C(O)c2ncc(-c3cccc4ccccc34)[nH]2)c(C)c1 (stereo not drawn)	x	-366	x	x	x	x	x
CC1(c2nnnn2-c2ccc3c(c2)OCCO3)CCC(=O)N1C1CC1 (stereo not drawn)	x	10	x	x	x	x	x
CCCn1c(-c2ccc(OC)cc2)nc2ccccc21	-22	-5	-8	6	9	2	x
O=C(CCS(=O)(=O)c1cccc2nonc12)NCCc1ccccc1	8	41*	1	1	-1	11	12
COC(=O)c1sc(NC(=S)NC(=O)c2cccc(C)c2)nc1C	37	21	10	-15	3	3	x
O=C1OC(c2cc(Br)c(O)c(Br)c2)c2ccccc21 (stereo not drawn)	x	7	x	x	x	x	x
COc1ccccc1NC(=O)CSC(N)=O	-10	46*	-4	14	0	-4	17
CCOC(=O)C(/C=C(\C#N)C(=O)OCC)=C(/N)N1CCN(c2ccc(Cl)cc2)CC1	-7	46*	-3	-1	16	7	23
CCOc1[nH]n(-c2ccccc2)c(=O)c1C=Nc1ccc(Cl)cc1	-11	40*	-6	8	14	0	12
Cc1c(C(=S)Nc2ccccc2)cnn1-c1ccc([N+](=O)[O-])cc1	-30	40*	-7	-22	11	-5	0
SMILES	SENP6 inh	SENP8 block-1	SENP8 block-2	UBC13 polyUb	Apaf1 inhib	SENP7 inh	SENP8 conf
COc1ccc(C(=O)C[C@@H]2OC[C@H](C(C)C)N2S(=O)(=O)c2ccc(C)cc2)cc1OC	x	12	x	x	x	x	x
Cc1ccc2[nH]c(C)c(/C=C/c3cc[n+](C)cc3)c2c1	-6	40*	7	i	12	1	32
Cc1cc2ccccn2c1C(=S)NC(=O)c1ccccc1	20	9	2	-165	20	13	x
CCOC(=O)Cn1cc(Cn2c3ccccc3c(=O)n2C(C)C)nn1	x	-361	x	x	x	x	x
CN1CCc2nc(SCC(=O)Nc3ccc(OC(F)(F)F)cc3)c(C#N)c(-c3cccs3)c2C1	28	45*	5	-2	23	1	23
CC(C)(C)OC(=O)NCCCCCNC(=O)c1nc[nH]c1C(=O)N1CCc2ccccc2C1	-5	48*	-14	-14	29	-7	57*
Clc1ccc(-c2cc(CSc3ccccc3)on2)cc1	5	21	-7	5	1	25	x
Cc1ccc(S(=O)(=O)N2CCN(C(=O)COC(=O)/C=C/c3ccc(OC(F)F)cc3)CC2)cc1	x	7	x	x	x	x	x
Cc1cccc(N2C(=O)Cc3ccccc3C2=O)c1	31	82*	20	0	19	24	43
O=C(CNc1cccc([N+](=O)[O-])c1)N/N=C/c1ccc([N+](=O)[O-])o1	2	40*	8	-9	4	4	23
Cc1csc(NC(=O)C2COc3ccccc3O2)n1 (stereo not drawn)	33	14	-1	8	-4	1	x
Cc1cnc(C=NNC(N)=S)c2cccc(N)c12	x	82*	x	x	x	x	43*
N#CC(C#N)=c1ccc2c(c1)N1C3=C(CCCC3)CC3CCCCC31N=2 (stereo not drawn)	21	43*	25	-29	-9	19	7
O=[N+]([O-])c1ccc(N2CCCC2)cc1NC(c1ccccc1)c1ccccc1	-3	56*	-3	-7	6	2	8
CC(C)C1C(=O)N(Cc2cn(CC3CCCCC3)nn2)CCS(=O)(=O)N1Cc1ccc(-c2cccc(CO)c2)cc1 (stereo not drawn)	x	21	x	x	x	x	x
Cc1cc2c(NC(=O)CC(C)(C)CC(=O)O)cccc2nn1	10	44*	5	-17	31	9	6
CCC(=O)c1ccc(OCc2cn(CC(=O)c3ccc(O)cc3)nn2)cc1	x	32*	x	x	x	x	41*
COc1ccccc1Nc1nnc(C)c(=O)[nH]1	-17	9	-11	-9	2	2	x
CC1=CC(=C(C#N)c2nc3ccccc3s2)C=C(C)N1Cc1ccco1	38	59*	16	-8	4	2	18
COc1cccc(C(c2nnnn2C2CCCC2)N2CCN(C/C=C/c3ccccc3)CC2)c1OC (stereo not drawn)	x	17	x	x	x	x	x
CN1CCC2(CC1)N=C(c1ccc(F)cc1)C(=S)N2C(=O)c1ccc(C(C)(C)C)cc1	13	53*	1	1	3	6	32
COc1cc(-c2cc(NC=O)c3ncc(-c4ccc(C(C)=O)cc4)n3c2)ccc1O	x	-219	x	x	x	x	x
Cc1nc2ccccc2c2c1C(=O)N(c1cccc(C(=O)O)c1)C2=O	-3	8	4	-4	4	-4	x
COc1cc2sc3ccc(C#Cc4ccc(N)cc4)cc3c(=O)c2cc1OC	-8	-198	-13	-26	9	-14	x

Source: PubChem BioAssay (Sanford-Burnham Center for Chemical Genomics)
